Experimental data taken from ChEMBL document CHEMBL1145109, “Discovery of 4-benzoyl-1-[(4-methoxy-1H- pyrrolo[2,3-b]pyridin-3-yl)oxoacetyl]-2- (R)-methylpiperazine (BMS-378806): a novel HIV-1 attachment inhibitor that interferes with CD4-gp120 interactions” (J Med Chem, 2003).

Assays:
[1] = Cytotoxicity activity of compound in MT-2 cells against LAI (T) tropic virus that utilizes the CXCR-4 co-receptor virus was determined; format: functional; conditions: MT2
Outline: (§1)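 CC50 in µM, measured as cytotoxicity toward the host cells used for the antiviral assays, either MT-2 or PM1 cells.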

[2] = tested on: Human immunodeficiency virus 1; assay: Inhibitory activity of compound against SF-162 (M) Macrophage tropic virus that utilizes the CCR5 was determined; format: functional, organism-based, sf-162 macrophage tropic virus; conditions: Human immunodeficiency virus 1, CCR5
[3] = tested on: Human immunodeficiency virus 1; assay: Inhibitory activity of compound against TLAV (dual) virus that utilizes both CXR4 and CCR5 co-receptor virus was determined; format: functional, organism-based; conditions: Human immunodeficiency virus 1, TLAV
[4] = Inhibitory activity of compound against NL4-3 (T) tropic virus that utilizes the CXCR-4 co-receptor was determined; format: functional, nl4-3 tropic virus
[5] = tested on: Human immunodeficiency virus 1; assay: Cytotoxicity activity of compound in PM1 cells against BAl (M) Macrophage tropic virus that utilizes the CCR5 virus was determined; format: functional; conditions: Human immunodeficiency virus 1, PM1; outline: as §1
[6] = Inhibitory activity of compound against LAI (T) tropic virus that utilizes the CXCR-4 co-receptor was determined; format: functional
[7] = tested on: Human immunodeficiency virus 1; assay: Cytotoxicity activity of compound in MT-2 cells against TLAV (dual) virus that utilizes both CXR4 and CCR5 co-receptor virus was determined; format: functional; conditions: Human immunodeficiency virus 1, TLAV, MT2; outline: as §1
[8] = tested on: Human immunodeficiency virus 1; assay: Inhibitory activity of compound against BAl (M) Macrophage tropic virus that utilizes the CCR5 co-receptor was determined; format: functional, organism-based; conditions: Human immunodeficiency virus 1, CCR5
[9] = tested on: Human immunodeficiency virus 1; assay: Inhibitory activity of compound against SF-2 (T) tropic virus that utilizes the CXCR-4 co-receptor was determined; format: functional, organism-based, sf-2 tropic virus
[10] = The total clearance time in dog was determined; format: ADME, organism-based, Canis lupus familiaris; conditions: in vivo, read-out: CLtotal
Outline: (§2)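 Given to rat, dog and cynomolgus monkey as a solution in poly(ethylene glycol) 400/ethanol (90:10 v/v), by intravenous and oral (po) dosing. The iv/po dose pairs in mg/kg were 5/5 or 1/5 in rat and 2/10 or 0.67/3.4 in dog and monkey. Plasma sampling gave Fpo (%), oral Cmax (µM), CLtot (mL/min/kg) and Vss (L/kg).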

[11] = The total clearance time in rat was determined; format: ADME, organism-based; conditions: in vivo, read-out: CLtotal; outline: as §2
[12] = The volume of distribution of compound a was determined in dog; format: ADME, organism-based, Canis lupus familiaris; conditions: in vivo, read-out: Vss; outline: as §2
[13] = Oral bioavailability after paroral administration of 10 (mg/kg) polyethelene glycol in monkey was determined; format: ADME, organism-based; conditions: primates, in vivo; outline: as §2
[14] = The volume of distribution of compound was determined in rat; format: ADME, organism-based; conditions: in vivo, read-out: Vss; outline: as §2
[15] = The maximum plasma concentration of compound after paroral administration of 10 (mg/kg) polyethelene glycol in monkey was determined; format: ADME, organism-based; parameters: dose 10 mg/kg, route oral; conditions: simiiformes, po; outline: as §2
[16] = The volume of distribution of compound was determined in monkey; format: ADME, organism-based; conditions: simiiformes, in vivo; read-out: Vss; outline: as §2
[17] = Oral bioavailability after paroral administration of 10 (mg/kg) polyethelene glycol in dog was determined; format: ADME, organism-based, Canis lupus familiaris; conditions: in vivo; outline: as §2
[18] = The total clearance time in monkey was determined; format: ADME, organism-based; conditions: simiiformes, in vivo; read-out: CLtotal; outline: as §2
[19] = Oral bioavailability after peroral administration of 5(mg/kg) polyethelene glycol in rat was determined; format: ADME, organism-based; conditions: in vivo; outline: as §2
[20] = The maximum plasma concentration of compound after peroral administration of 5(mg/kg) polyethelene glycol in rat was determined; format: ADME, organism-based; parameters: dose 5 mg/kg, route oral; conditions: po; outline: as §2
[21] = The maximum plasma concentration of compound after paroral administration of 10 (mg/kg) polyethelene glycol in dog was determined; format: ADME, organism-based, Canis lupus familiaris; parameters: dose 10 mg/kg, route oral; conditions: po; outline: as §2
[22] = tested on: Human immunodeficiency virus 1; assay: Cytotoxicity activity of compound against BAl (M) Macrophage tropic virus that utilizes the CCR5 virus was determined; format: functional; conditions: Human immunodeficiency virus 1, CCR5; outline: as §1
[23] = tested on: Human immunodeficiency virus 1; assay: Cytotoxicity activity of compound against TLAV (dual) virus that utilizes both CXR4 and CCR5 co-receptor virus was determined; format: functional; conditions: Human immunodeficiency virus 1, TLAV; outline: as §1
[24] = tested on: Human immunodeficiency virus 1; assay: Inhibitory activity of compound in MT-2 cells against JRFL (M) Macrophage tropic virus that utilizes the CCR5 was determined; format: functional, organism-based
[25] = The maximum plasma concentration of compound after paroral administration of 3.4(mg/kg) polyethelene glycol in monkey was determined; format: ADME, organism-based; parameters: dose 3.4 mg/kg, route oral; conditions: simiiformes, po; outline: as §2
[26] = Oral bioavailability after paroral administration of 3.4(mg/kg) polyethelene glycol in monkey was determined; format: ADME, organism-based; conditions: primates, in vivo
Outline: (§3)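 Oral dosing as a solution in PEG 400/ethanol (90:10 v/v). Separate iv arms were used for comparison: rat 1 mg/kg iv vs 5 mg/kg po, dog and cynomolgus monkey 0.67 mg/kg iv vs 3.4 mg/kg po. Oral bioavailability (Fpo, %) was derived from plasma exposure after oral relative to intravenous dosing.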

[27] = The maximum plasma concentration of compound after paroral administration of 3.4(mg/kg) polyethelene glycol in dog was determined; format: ADME, organism-based, Canis lupus familiaris; parameters: dose 3.4 mg/kg, route oral; conditions: po; outline: as §2
[28] = The volume of distribution of compound was determined in dog; format: ADME, organism-based, Canis lupus familiaris; conditions: in vivo, read-out: Vss; outline: as §2
[29] = The maximum plasma concentration of compound after paroral administration of 5(mg/kg) polyethelene glycol in rat was determined; format: ADME, organism-based; parameters: dose 5 mg/kg, route oral; conditions: po; outline: as §2
[30] = Oral bioavailability after paroral administration of 3.4(mg/kg) polyethelene glycol in dog was determined; format: ADME, organism-based, Canis lupus familiaris; conditions: in vivo; outline: as §3
[31] = tested on: Human immunodeficiency virus 1; assay: Inhibitory activity of compound against JRFL (M) Macrophage tropic virus that utilizes the CCR5 was determined; format: functional, organism-based; conditions: Human immunodeficiency virus 1, CCR5
[32] = Oral bioavailability after paroral administration of 5(mg/kg) polyethelene glycol in rat was determined; format: ADME, organism-based; conditions: in vivo; outline: as §3
[33] = The volume of distribution of compound against rat was determined; format: ADME, organism-based; conditions: in vivo, read-out: Vss; outline: as §2

| SMILES | CC50 [1] | EC50 [2] | EC50 [3] | EC50 [4] | CC50 [5] | EC50 [6] | CC50 [7] | EC50 [8] | EC50 [9] | clearance [10] | clearance [11] | Vd [16] | clearance [18] | other results |
| --- | --- | --- | --- | --- | --- | --- | --- | --- | --- | --- | --- | --- | --- | --- |
| O=C(C(=O)N1CCN(C(=O)c2ccccc2)CC1)c1c[nH]c2ccccc12 | 145000 nM | 230 nM | 149 nM | 5130 nM | > 200000 nM | 86 nM | 145000 nM | 28700 nM | 1030 nM |  |  |  |  |  |
| O=C(C(=O)N1CCN(C(=O)c2ccccc2)CC1)c1c[nH]c2cccc(F)c12 | 146000 nM |  | 13.6 nM | 30.8 nM |  | 2.93 nM |  | 18.1 nM | 62.4 nM | 2.4 mL/min/kg | 48 mL/min/kg | 0.24 L/kg | 3.1 mL/min/kg | Vd [12]: 1.8 L/kg; bioavailability [13]: 100%; Vd [14]: 0.99 L/kg; Cmax [15]: 34 µM; bioavailability [17]: 100%; bioavailability [19]: 9.4%; Cmax [20]: 0.15 µM; Cmax [21]: 18 µM; CC50 [22]: 52500 nM; CC50 [23]: 146000 nM; EC50 [24]: 2.39 nM |
| COc1ccnc2[nH]cc(C(=O)C(=O)N3CCN(C(=O)c4ccccc4)C[C@H]3C)c12 | > 300000 nM | 3.46 nM | 0.85 nM | 2.94 nM | > 300000 nM | 2.68 nM | > 300000 nM | 15.5 nM | 26.5 nM | 5.2 mL/min/kg | 32 mL/min/kg | 0.39 L/kg | 10 mL/min/kg | Cmax [25]: 0.51 µM; bioavailability [26]: 24%; Cmax [27]: 7.4 µM; Vd [28]: 0.47 L/kg; Cmax [29]: 0.22 µM; bioavailability [30]: 77%; EC50 [31]: 1.47 nM; bioavailability [32]: 19%; Vd [33]: 0.56 L/kg |
